We go through one compound from article PMC6645658 (ACS Omega, 2017).

The series is described as follows: In vivo rat BBB penetration. Summed up: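 Rats were dosed iv, and plasma and brain tissue were sampled at 0.25 h after dosing. Plasma concentration is in ng/mL and brain concentration in ng/g. Kp-unbound was derived using the unbound fractions measured in rat plasma and rat brain tissue, and was used to judge blood-brain barrier penetration.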

By Kp is commonly meant the ratio of the level in a tissue or fluid to that in plasma or blood. With `COc1ccsc1CNCC[C@@]1(c2ccccn2)CCOC2(CCCC2)C1` [TRV130, [(3-methoxythiophen-2-yl)methyl]({2-[(9R)-9-(pyridine-2yl)-6-oxaspiro-[4,5]decan-9-yl]ethyl})amine], the concentration at 0.25 h (brain, iv) was 315 ng/g. Where the note is “brain/plasma, intravenous”, this compound displayed a Kp at 0.25 h of 0.936.
